OX1R antag-1 = blocks the human orexin 1 receptor. O43613. CHO/OX1R cells, Fluo-8 calcium fluorescence, orexin A. inhibition, % at 5 µM. 0.43% of 330,000 active;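 active = inhibition above its plate's threshold, mean inhibition of all tested compounds on the plate plus 3 SD, cut at about 37% in these data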;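 note: 0% = orexin A challenge wells and 100% = SB-334867-A antagonist wells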
Target sequence (O43613 whole entry, looked up): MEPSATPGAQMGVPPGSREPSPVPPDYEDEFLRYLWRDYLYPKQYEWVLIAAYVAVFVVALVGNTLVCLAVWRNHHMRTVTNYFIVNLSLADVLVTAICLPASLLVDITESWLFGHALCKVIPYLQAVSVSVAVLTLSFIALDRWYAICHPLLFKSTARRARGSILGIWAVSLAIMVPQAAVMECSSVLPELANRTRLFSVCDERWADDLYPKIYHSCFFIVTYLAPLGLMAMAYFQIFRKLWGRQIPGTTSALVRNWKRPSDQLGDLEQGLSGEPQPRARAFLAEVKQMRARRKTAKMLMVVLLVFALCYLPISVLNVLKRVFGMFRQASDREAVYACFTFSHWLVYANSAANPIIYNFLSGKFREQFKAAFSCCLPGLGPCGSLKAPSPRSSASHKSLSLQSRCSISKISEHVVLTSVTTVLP
TAAR1 antag = human TAAR1 antagonism. Q96RJ0. CHO RD-HGA16 TAAR1, Fluo-8 calcium fluorescence, antagonist. inhibition, % at 3 µM. 1.5% of 360,000 active;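 active = inhibition above a per-plate cutoff, the mean inhibition of test compounds on that plate plus 3 SD, cut at about 49% in these data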;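 note: 0% = DMSO plus EC80 beta-PEA response and 100% = DMSO alone without agonist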
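Assay system: RD-HGA16 CHO cells with stable hTAAR1 and Gα16 / Reagent: EC80 β-phenethylamine stimulus / Doses: 3 µM, single point / Timing: dye loading 75 min at 37 °C, then 30 min room temperature / Measured by: Fluo-8 intracellular calcium dye fluorescence, real-time kinetic reads / Controls: vehicle wells and EC80 agonist wells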
TAAR1 agonist = agonists of human TAAR1 | Q96RJ0 | 0.99% of 360,000 active | activation, % at 3 µM | CHO RD-HGA16 TAAR1, Fluo-8 calcium fluorescence; vehicle wells 0%, saturating PEA agonist 100%;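 active = activation above the mean activation of all test compounds in the run plus 3 SD, cut at about 38% in these data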
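Assay system: CHO-derived RD-HGA16 cells with stable Gα16 and human TAAR1; timing: 17-24 h seeding, 75 min 37 °C dye, 30 min RT; read-out: % activation from peak over basal fluorescence ratio, DMSO-to-PEA scaled; measured by: kinetic Fluo-8 calcium fluorescence; benchmarks: low control DMSO, high control PEA (EC100); doses: 3 µM single concentration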
CHO parental Ca = counter-screen for OX1R antagonists: effect in parental CHO cells | parental CHO-K1, ATP-induced calcium, Fluo-8 fluorescence | inhibition, % at 5.6 µM | 0.63% of 330,000 active;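 active = inhibition above that plate's mean sample inhibition plus 3 SD, cut at about 26% in these data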;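 note: 0% = ATP-challenged DMSO wells and 100% = DMSO wells without ATP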
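Assay system: untransfected parental CHO cell line. Also added: ATP agonist challenge. Dosing: one dose, 5.6 µM nominal. Measured by: Fluo-8 fluorescence. Read-out: % inhibition. Benchmarks: ATP wells versus no-ATP DMSO wells. Repeats: no replicates.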
OX1R antag-2 = antagonists of human orexin 1 receptor (OX1R). OX1R-expressing cells, FRET antagonist read-out. inhibition, % at 6.6 µM. 1.8% of 330,000 active. AID 485270; in the data active = inhibition mostly above about 38%, no sharp cut-off; inactive = mostly below about 40%;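 note: 0% = agonist challenge alone and 100% = reference antagonist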
TAAR1 ag conf = human TAAR1 agonism, confirmed | shares compounds with TAAR1 agonist | CHO RD-HGA16 TAAR1, Fluo-8 calcium fluorescence; scaled: DMSO 0%, maximal phenethylamine 100% | activation, % at 3 µM | 82% of 2,400 active | AID 651783;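 active = activation above a cutoff set at the run's mean compound activation plus 3 SD, cut at about 39% in these data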
Ga16 nonsel ag = counter-screen for TAAR1 agonists: nonselective agonists in parental cells; AID 651787; shares compounds with TAAR1 agonist; CHO-Ga16 parental, Fluo-8 calcium fluorescence; normalized to maximal ATP response, DMSO zero; activation, % at 3 µM; 50% of 2,400 active;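 active = activation above the run cutoff, the mean activation over all tested wells plus 3 SD, cut at about 12% in these data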;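 note: 0% = DMSO wells and 100% = maximal ATP response on the peak over basal ratio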
TAAR1 desensitize = counter-screen for human TAAR1 agonists: agonists that desensitize TAAR1. CHO RD-HGA16 hTAAR1, Fluo-8 calcium, beta-PEA response inhibition. 46% of 2,400 active. inhibition, % at 3 µM. shares compounds with TAAR1 agonist. AID 651951;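 active = inhibition above the run cutoff, the mean inhibition of all test compounds plus 3 SD, cut at about 49% in these data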;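 note: beta-PEA stimulus applied at its EC80; loss of beta-PEA calcium signal after compound pretreatment read as receptor desensitization; 0% = DMSO with beta-PEA at EC80 and 100% = DMSO alone without agonist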
Ga16 nonsel ant = nonselective Ga16 antagonism, counter-screen; shares compounds with TAAR1 agonist; CHO-Ga16 ATP-induced calcium, Fluo-8 fluorescence; inhibition, % at 3 µM; 39% of 2,400 active; AID 651952;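 active = inhibition above the plate's mean compound inhibition plus 3 SD, computed per plate, cut at about 22% in these data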;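 note: 0% = EC80 ATP with DMSO and 100% = DMSO wells without ATP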
Starred values were filed as active, the others as inactive; nt = no result shown. Most compounds without a hit are left out; they make up all but 4% or so of the library.

SMILES	OX1R antag-1	TAAR1 antag	TAAR1 agonist	CHO parental Ca	OX1R antag-2	TAAR1 ag conf	Ga16 nonsel ag	TAAR1 desensitize	Ga16 nonsel ant
Cn1c(-c2cccc3ccccc23)n[nH]c1=S	-8	1	0	-4	7	nt	nt	nt	nt
Cc1ccc(-c2nc3c(Cl)cc(Cl)cc3c(=O)n2O)cc1	7	39	80*	13	15	49*	52*	19	18
O=C(NCCCn1ccnc1)c1ccc(-c2cccc(Cl)c2Cl)o1	-19	12	63*	-25	7	50*	33*	17	7
COC(=O)c1ccc(CNC(=O)c2ccc(OCC(=O)N3CCOCC3)c(OC)c2)cc1	-22	-23	0	-2	17	nt	nt	nt	nt
CCOC(=O)c1ccc(NS(=O)(=O)c2ccc(SC)cc2)cc1	4	14	46*	-4	17	40*	19*	36	26*
Cn1c(=O)c(NCCO)c2c3c(cccc31)C(=O)c1ccccc1-2	103*	58*	285*	96*	74	52*	158*	37	48*
O=C(COC(=O)/C=C/c1cccs1)Nc1ccc(Cl)cc1F	-2	74*	59*	5	9	30	3	21	9
CCCOc1ccc(C(=O)NNC(=S)NC(=O)c2cccs2)cc1	70*	106*	159*	64*	-7	154*	124*	106*	91*
COc1ccc(C=NCC2OCCc3ccccc32)cc1OC (stereo not given)	-14	nt	nt	-4	6	nt	-1	nt	7
COc1ccc(Cc2nnc(NC(=O)CSc3ccccc3)s2)cc1	-11	50*	49*	8	11	8	0	3	7
CCCCN1Cc2cc(C(=O)c3cc(F)ccc3O)cnc2NC1=O	-29	9	82*	-3	9	53*	24*	25	16
O=C(Nc1ccccc1)Nc1ccc2nnsc2c1	24	3	30	31	17	nt	nt	nt	nt
COc1ccc(-c2nn(-c3ccccc3)cc2C(=O)NC(=S)NNC(=O)c2ccncc2)cc1	9	56*	101*	-1	24	82*	74*	76*	70*
CCOc1ccc(NC(=O)CN2C(=O)NC(C)(c3ccc(OC(F)F)cc3)C2=O)cc1 (stereo not given)	32	63*	99*	21	-9	125*	82*	97*	58*
COc1ccc(/C=C/C(=O)c2ccc([N+](=O)[O-])o2)cc1OC	-44	42	59*	-31	67	47*	17*	49*	31*
COc1ccccc1NC(=O)c1cc(-c2cc(OC)c(OC)c(OC)c2)nc2ccccc12	-3	19	2	-7	27	nt	nt	nt	nt
CCN1CCN(c2ccc(NC(=O)CCc3c(C)nc4c(-c5ccccc5)c(C)nn4c3C)cc2)CC1	-20	nt	nt	-4	15	nt	8	nt	6
COCCNc1nc(NCc2ccccc2)nc2ccsc12	nt	104*	153*	nt	nt	123*	103*	107*	102*
Cn1c(O)c(N=NC(=O)CNC(=O)c2ccccc2)c2cc(Br)ccc21	-31	-8	-2	-20	59	nt	nt	nt	nt
NCCc1nc(-c2ccccc2)cs1	-9	4	56*	-8	7	73*	0	61*	11
O=P(Nc1ccccc1)(Nc1ccccc1)c1ccccc1	nt	14	0	nt	nt	nt	nt	nt	nt
COc1ccc(-c2cc(C(=O)Nc3ccc(S(N)(=O)=O)cc3)c3ccccc3n2)cc1OC	-31	7	7	-4	2	nt	nt	nt	nt
